Test [1] addresses Voltage-gated potassium channel, KQT; KCNQ2(Kv7.2)/KCNQ3(Kv7.3) (Homo sapiens, UniProt O43525+O43526). Put plainly: Activation of KCNQ2/KCNQ3 expressed in CHO cells by isotopic efflux assay. In kind it is cell-based. The procedure, abridged: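 86Rb+ flux in K+-channel-expressing cells loaded by culture in 86RbCl, then washed in EBSS. Preincubated with drug (0.01-30 μM in EBSS), then efflux stimulated by submaximal KCl (generally 7-20 mM) with drug still present. Supernatant and SDS lysate counted by Cherenkov. Percent efflux normalized to high-KCl (generally 30-135 mM) maximum. EC50 from eight-point half-log curves; mean of 2-4 determinations ± SEM.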

The subject of test [2] is Rattus norvegicus. Put plainly: Antinociceptive activity in formalin-treated Sprague-Dawley rat model assessed as reduction in hind paw flinches at 17 mg/kg, po measured during 11 to 60 mins of phase 2 flinches. The test is classed as functional. Also on record: scale not given: the % may be the effect or the level left. In short, it runs like this:
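Male Sprague-Dawley rats dosed po in 0.5% methylcellulose 1 h before assay. A 0.5 g metal band was glued to the right hind paw 1 h beforehand. 2.5% formalin (50 μL) was injected sc into the dorsal right hind paw. An electromagnetic detector counted flinches for 60 min; phase II is 11-60 min post-injection.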

In test [3] the test system is Rattus norvegicus. The test is described as follows: Analgesic activity in Sprague-Dawley rat assessed as reduction of spinal nerve ligation-induced allodynia score at 10 mg/kg, po. The test is classed as functional. On the set-up: scale not given: the % may be the effect or the level left. In short, it runs like this: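 Male Sprague-Dawley rats; L5 spinal nerve tightly ligated with 4.0 silk distal to the DRG under halothane, then 2-3 weeks recovery. Dosed po in 0.5% methylcellulose. Von Frey tactile withdrawal thresholds measured on a wire mesh floor, top threshold 15 g. Baseline taken just before dosing; testing at 1 and 2 h post-dose.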

Test [4] has as its system Mus musculus. The test is described as follows: Anticonvulsant activity against maximal electroshock-induced seizures in CD1 mouse model at 20 mg/kg, po treated 30 mins before electroshock application. The test is classed as functional, organism-based. Also on record: dose 20 mg/kg. The procedure, abridged:
(§1)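 Male CD-1 mice dosed po (10 mL/kg in 5% DMSO/95% of 0.5% HPMC/1% Tween 80) 30 min before corneal electroshock at 50 mA for 0.2 s, with 1% proparacaine in each eye. Latency to hindlimb extension recorded to 0.1 s. No extension within 6 s scored as protected (latency 6 s). Reported as protected/tested (8 per group), or EC50 derived from latency scores.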
On the technique in general: Protection in the maximal electroshock model is a classic sign of anticonvulsant action.

In test [5] the test system is Rattus norvegicus. Put plainly: Antinociceptive activity in formalin-treated Sprague-Dawley rat model assessed as reduction in hind paw flinches at 100 mg/kg, iv measured during 11 to 60 mins of phase 2 flinches. In kind it is functional. On the set-up: scale not given: the % may be the effect or the level left. The procedure, abridged: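 Formalin test in male Sprague-Dawley rats fitted with a 0.5 g metal band on the right hind paw. Rats received 50 μL of 2.5% formalin sc into the dorsal right hind paw and were placed unrestrained over an electromagnetic detector. Flinches were counted for 60 min, with phase II defined as 11-60 min.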

The subject of test [6] is Rattus norvegicus. Put plainly: Analgesic activity in Sprague-Dawley rat assessed as reduction of spinal nerve ligation-induced allodynia score at 100 mg/kg, iv. The test is classed as functional. On the set-up: scale not given: the % may be the effect or the level left. In short, it runs like this: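 L5 spinal nerve ligation (4.0 silk, distal to DRG, halothane anesthesia) in male Sprague-Dawley rats, with 2-3 weeks recovery. Tactile allodynia read as von Frey paw withdrawal threshold on a wire mesh floor, capped at 15 g. Baseline measured right before dosing; behaviour tested 1 and 2 h after administration.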

In test [7] the test system is Mus musculus. The test is described as follows: Anticonvulsant activity against maximal electroshock-induced seizures in CD1 mouse model at 10 mg/kg, po treated 30 mins before electroshock application. The test is classed as functional, organism-based. Also on record: dose 10 mg/kg. In short, it runs like this:
as §1

Test [8] deals with Rattus norvegicus. The test is described as follows: Anticonvulsant activity in po dosed Sprague-Dawley rat assessed as inhibition of pentylenetetrazole-induced seizure treated 30 mins before PTZ challenge. In kind it is functional, organism-based. In short, it runs like this:
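Male Sprague-Dawley rats received compound po in 0.5% methylcellulose (1 mL/kg) 30 min before PTZ 85 mg/kg sc. Latency to tonic-clonic seizure timed from PTZ injection. No seizure within 15 min scored as protected (latency 15 min). EC50 derived from latency scores.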

Test [9] concerns Mus musculus. The test is described as follows: Anticonvulsant activity against maximal electroshock-induced seizures in CD1 mouse model at 30 mg/kg, ip treated 15 mins before electroshock application. In kind it is functional, organism-based. Also on record: dose 30 mg/kg. In short, it runs like this: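 Male CD-1 mice dosed ip at 30 mg/kg (10 mL/kg in 5% DMSO/95% of 0.5% HPMC/1% Tween 80) 15 min before corneal electroshock (50 mA, 0.2 s, 1% proparacaine in eyes). Hindlimb extension latency measured; no extension by 6 s counted as protected. Reported as protected/tested out of 8 mice.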

The subject of test [10] is Mus musculus. The test is described as follows: Anticonvulsant activity against maximal electroshock-induced seizures in CD1 mouse model at 30 mg/kg, po treated 30 mins before electroshock application. On the set-up: dose 30 mg/kg. In kind it is functional, organism-based. In short, it runs like this:
as §1

pEC50: −log10 of the molar value. Activity calls are given as the source filed them.

Sequence of Voltage-gated potassium channel, KQT; KCNQ2(Kv7.2)/KCNQ3(Kv7.3) (O43526 whole entry): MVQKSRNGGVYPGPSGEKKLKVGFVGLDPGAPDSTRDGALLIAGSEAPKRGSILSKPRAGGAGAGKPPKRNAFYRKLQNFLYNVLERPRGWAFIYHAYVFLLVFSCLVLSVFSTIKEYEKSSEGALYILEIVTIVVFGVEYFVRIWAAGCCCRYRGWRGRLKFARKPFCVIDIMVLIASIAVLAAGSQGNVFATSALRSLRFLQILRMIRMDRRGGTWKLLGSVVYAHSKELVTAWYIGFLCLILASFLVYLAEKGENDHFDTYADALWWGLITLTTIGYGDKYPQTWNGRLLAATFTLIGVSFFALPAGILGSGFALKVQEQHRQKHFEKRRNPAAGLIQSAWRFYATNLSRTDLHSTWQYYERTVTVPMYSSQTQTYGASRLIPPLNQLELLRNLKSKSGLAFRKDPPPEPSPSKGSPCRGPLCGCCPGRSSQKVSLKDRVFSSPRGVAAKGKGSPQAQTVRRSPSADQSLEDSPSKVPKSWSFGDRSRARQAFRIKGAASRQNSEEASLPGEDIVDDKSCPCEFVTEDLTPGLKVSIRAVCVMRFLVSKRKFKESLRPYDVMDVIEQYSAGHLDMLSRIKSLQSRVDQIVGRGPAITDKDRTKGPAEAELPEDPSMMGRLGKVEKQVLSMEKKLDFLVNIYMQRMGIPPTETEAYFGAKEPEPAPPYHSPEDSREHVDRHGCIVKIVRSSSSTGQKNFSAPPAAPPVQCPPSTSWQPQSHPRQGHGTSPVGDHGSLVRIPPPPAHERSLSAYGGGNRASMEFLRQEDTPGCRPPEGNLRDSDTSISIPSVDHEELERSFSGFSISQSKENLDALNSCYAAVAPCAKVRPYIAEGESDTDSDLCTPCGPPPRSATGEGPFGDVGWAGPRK
Sequence of Voltage-gated potassium channel, KQT; KCNQ2(Kv7.2)/KCNQ3(Kv7.3) (O43525 whole entry): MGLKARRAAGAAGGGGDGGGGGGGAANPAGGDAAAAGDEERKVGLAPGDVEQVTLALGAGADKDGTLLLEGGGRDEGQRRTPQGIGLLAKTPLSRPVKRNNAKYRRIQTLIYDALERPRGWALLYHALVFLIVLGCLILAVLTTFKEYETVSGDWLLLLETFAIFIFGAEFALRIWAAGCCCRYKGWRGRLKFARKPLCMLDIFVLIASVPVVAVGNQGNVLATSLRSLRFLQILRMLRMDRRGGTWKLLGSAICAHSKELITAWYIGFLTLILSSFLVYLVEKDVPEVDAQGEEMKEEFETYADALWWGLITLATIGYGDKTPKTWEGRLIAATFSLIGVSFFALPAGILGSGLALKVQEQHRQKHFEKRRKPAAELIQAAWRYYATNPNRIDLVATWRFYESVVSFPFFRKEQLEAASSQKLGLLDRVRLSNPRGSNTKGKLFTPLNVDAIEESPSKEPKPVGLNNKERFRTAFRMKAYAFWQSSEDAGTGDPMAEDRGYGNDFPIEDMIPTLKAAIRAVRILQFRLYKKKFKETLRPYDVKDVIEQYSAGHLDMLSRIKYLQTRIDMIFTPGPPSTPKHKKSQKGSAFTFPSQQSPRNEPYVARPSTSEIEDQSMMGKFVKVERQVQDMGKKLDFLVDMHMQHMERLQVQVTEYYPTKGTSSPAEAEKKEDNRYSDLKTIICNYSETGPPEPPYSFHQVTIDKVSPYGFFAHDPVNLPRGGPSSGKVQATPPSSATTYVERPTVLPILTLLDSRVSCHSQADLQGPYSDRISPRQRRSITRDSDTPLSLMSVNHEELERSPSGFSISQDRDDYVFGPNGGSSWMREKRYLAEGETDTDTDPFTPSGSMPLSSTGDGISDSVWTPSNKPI

One may read the pEC50 as the EC50 on a negative log10 scale, so that one unit is a factor of ten. On to `Cn1/c(=N/NC(=O)C2CCOC2)sc2cc(OC(F)(F)F)ccc21` (centres undefined), for which the pEC50 in test [1] was 5.17.

`Cn1/c(=N/NC(=O)C23CC4CC(CC(C4)C2)C3)oc2ccccc21`: the pEC50 in test [1] is 5.57.

In [1], `Cn1/c(=N/NC(=O)C23CC4CC(CC(C4)C2)C3)sc2ccccc21` showed a pEC50 of 7.57.

In test [1], `Cn1/c(=N/NC(=O)C23CC4CC(CC(C4)C2)C3)sc2c(C(F)(F)F)cccc21` showed a pEC50 of 5.68.

In test [1], `Cn1/c(=N/NC(=O)C23CC4CC(CC(C4)C2)C3)sc2cc(F)cc(F)c21` gave a pEC50 of 6.80.

Compound `CN(/N=c1\sc2ccccc2n1C)C(=O)C12CC3CC(CC(C3)C1)C2` showed a pEC50 in test [1] below 5.00.

Take `CCOC(=O)Nc1ccc(NCc2ccc(F)cc2)cc1N` [EZOGABINE]: the figures for the Activity in the test on Rattus norvegicus [2] and in the test with Rattus norvegicus [3] were 49% and 0%, respectively.

Take `CCn1/c(=N/NC(=O)C23CC4CC(CC(C4)C2)C3)sc2ccccc21`: the negative logarithm of the EC50 (pEC50) in test [1] is 6.24.

`Cn1/c(=N/NC(=O)C2CCCC2)sc2cc(OC(F)(F)F)ccc21` gave a pEC50 in test [1] of 7.21. Further, the result in the test on Mus musculus [4] was inactive.

In the case of `Cn1/c(=N/NC(=O)C23CC4CC(CC(C4)C2)C3)sc2cccc(C(F)(F)F)c21`, the pEC50 in test [1] is 7.04.

In the case of `NCC1(CC(=O)O)CCCCC1` [GABAPENTIN], the Activity is given as 61% in the test on Rattus norvegicus [5] and 70% in the test with Rattus norvegicus [6].

With `Cn1/c(=N/NC(=O)C(C)(C)C)sc2cc(OC(F)(F)F)ccc21`, the pEC50 in test [1] is 6.15. Also, in the test with Mus musculus [7], the result was inactive. Also, the EC50 in the test on Rattus norvegicus [8] is 3.8 mg/kg.

With `Cn1/c(=N/NC(=O)C2CCCO2)sc2cc(OC(F)(F)F)ccc21` (centres undefined), the pEC50 in test [1] was 5.25.

The compound `Cn1/c(=N/NC(=O)OC2CCCC2)sc2cc(OC(F)(F)F)ccc21` showed a pEC50 in test [1] of 7.54.

`CC(=O)N/N=c1\sc2cc(OC(F)(F)F)ccc2n1C` gave a pEC50 in [1] below 5.00.

For `Cn1/c(=N/NC(=O)C23CC4CC(CC(C4)C2)C3)sc2cc(OC(F)(F)F)ccc21`, the pEC50 in test [1] was 7.60. Besides, in the test with Mus musculus [9], the outcome was Active.

The compound `Cn1/c(=N/NC(=O)C23CC4CC(CC(C4)C2)C3)sc2cccc(F)c21` showed a pEC50 in test [1] of 6.42.

As to `Cn1/c(=N/NC(=O)c2cccc(F)c2)sc2cc(OC(F)(F)F)ccc21`, the pEC50 in [1] is 7.00.

In the case of `Cn1/c(=N/NC(=O)C23CC4CC(CC(C4)C2)C3)sc2cc(F)ccc21`, in test [1], the pEC50 is 7.55. In the test on Mus musculus [10], the outcome was inactive.

For `Cn1/c(=N/NC(=O)C23CC4CC(CC(C4)C2)C3)sc2cc(F)c(F)cc21`, the pEC50 in [1] is 7.68.

In turn, `Cn1/c(=N/NC(=O)C23CC4CC(CC(C4)C2)C3)sc2ccc(C(F)(F)F)cc21` showed a pEC50 in [1] of 7.28. Also, the result in the test with Mus musculus [10] was inactive.

In test [1], `Cn1/c(=N/NC(=O)C23CC4CC(CC(C4)C2)C3)sc2c(F)cccc21` showed a pEC50 of 7.01. Also, the outcome in the test with Mus musculus [4] was inactive.

On to `Cn1/c(=N/NC(=O)C23CC4CC(CC(C4)C2)C3)sc2cc(C(F)(F)F)ccc21`, for which the pEC50 in [1] was 6.80. Further, the outcome in the test on Mus musculus [10] was inactive.

`Cn1/c(=N/NC(=O)C2CCCCC2)sc2cc(OC(F)(F)F)ccc21` showed a pEC50 in test [1] of 7.55.

In the case of `Cn1/c(=N/NC(=O)c2ccccc2)sc2cc(OC(F)(F)F)ccc21`, the pEC50 in test [1] is 6.59.

In turn, `Cn1/c(=N/NC(=O)c2ccco2)sc2cc(OC(F)(F)F)ccc21` showed a pEC50 in test [1] of 6.30.

In test [1], `Cn1/c(=N/NC(=O)c2ccc(F)cc2)sc2cc(OC(F)(F)F)ccc21` had a pEC50 of 7.36.

In test [1], `Cn1/c(=N/NC(=O)OC(C)(C)C)sc2cc(OC(F)(F)F)ccc21` gave a pEC50 of 7.64. Also, in the test on Mus musculus [7], the result was Active.

For the origin of these results see ChEMBL document CHEMBL1157731, “Novel KCNQ2/Q3 agonists as potential therapeutics for epilepsy and neuropathic pain” (J Med Chem, 2010).
